Consider 13 compounds from ChEMBL document CHEMBL1806466, “2-Amino-4-methyl-5-phenylethyl substituted-7-N-benzyl-pyrrolo[2,3-d]pyrimidines as novel antitumor antimitotic agents that also reverse tumor resistance” (Bioorg Med Chem, 2011).

Structures are written as SMILES. pIC50: −log10 of the molar value. Activity calls are given as the source filed them. The calls are words filed in the database; no cut-off is given here. Bounds are passed on as bounds.

Data set [1] can be described thus: Cytotoxic activity against drug-resistant […]-deficient human NCI/ADR cells expressing Pgp after 48 hrs by sulforhodamine B assay. The format is functional, cell-based. The conditions noted are these: NCI/ADR-RES. Summed up: (§1)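 Cells plated at ~15% confluency and allowed 24 h to attach, then exposed to varying test concentrations for 48 h. Survival by SRB binding, reported as % decrease in binding versus ethanol solvent controls, mean of three wells. For NCI/ADR, exposure with 0 or 50 nM vinblastine; for MCF-7/VP, with 0 or 1 nM vincristine.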
(In general: Sulforhodamine B stains cellular protein and so reports cell mass.)

In data set [2] the test system is MCF7. The data set can be described thus: Resistance factor, ratio of IC50 for Pgp-deficient human MCF7/VP cells expressing MRP1 in absence of vincristine to IC50 for drug sensitive human MCF7 cells in presence of 1 nM vincristine.
Data set [3] is described as follows: Cytotoxic activity against Pgp-deficient human MCF7/VP cells expressing MRP1 after 48 hrs by sulforhodamine B assay. The format is functional, cell-based. Summed up:
as §1

For data set [4], the system named is MCF7. Briefly: Resistance factor, ratio of IC50 for drug-resistant […] human NCI/ADR cells expressing Pgp in absence of vinblastin to IC50 for drug-sensitive human MCF7 cells in presence of 50 nM vinblastin. The format is functional.
For a further data set, the species on record is Bos taurus. The data set can be described thus: Effect on bovine brain microtubule depolymerization assessed as decrease in absorbance at wavelength 340 nm after 15 mins. Summed up: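 Bovine brain tubulin purified by three assembly/disassembly cycles followed by ion exchange. Tubulin at 2.5 mg/mL […] in 1 M glutamate, pH 6.6, with 4% DMSO, preincubated with compound at 0 °C for 15 min. 0.5 mM GTP then added and samples warmed to 37 °C. A340 monitored about 60 min.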

For data set [5], the system named is MCF7. Briefly: Cytotoxic activity against drug-sensitive Pgp-, MRP1-deficient human MCF7 cells after 48 hrs by sulforhodamine B assay. Conditions: MCF7, 48 h.
The target in data set [6] is Multidrug resistance-associated protein 1 (Homo sapiens, UniProt P33527). The data set can be described thus: Reversal of MRP1-mediated multidrug resistance in human MCF7/VP cells assessed as enhancement of cytotoxicity of vincristine after 48 hrs by sulforhodamine B assay. It is filed as cell-based. In short, it runs like this: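 MCF-7/VP cells plated at ~15% confluency and allowed 24 h to attach. […] Survival by SRB binding. MRP1 Antagonism Score = % survival without vincristine / % survival with vincristine.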
Sequence of Multidrug resistance-associated protein 1 (P33527 whole entry): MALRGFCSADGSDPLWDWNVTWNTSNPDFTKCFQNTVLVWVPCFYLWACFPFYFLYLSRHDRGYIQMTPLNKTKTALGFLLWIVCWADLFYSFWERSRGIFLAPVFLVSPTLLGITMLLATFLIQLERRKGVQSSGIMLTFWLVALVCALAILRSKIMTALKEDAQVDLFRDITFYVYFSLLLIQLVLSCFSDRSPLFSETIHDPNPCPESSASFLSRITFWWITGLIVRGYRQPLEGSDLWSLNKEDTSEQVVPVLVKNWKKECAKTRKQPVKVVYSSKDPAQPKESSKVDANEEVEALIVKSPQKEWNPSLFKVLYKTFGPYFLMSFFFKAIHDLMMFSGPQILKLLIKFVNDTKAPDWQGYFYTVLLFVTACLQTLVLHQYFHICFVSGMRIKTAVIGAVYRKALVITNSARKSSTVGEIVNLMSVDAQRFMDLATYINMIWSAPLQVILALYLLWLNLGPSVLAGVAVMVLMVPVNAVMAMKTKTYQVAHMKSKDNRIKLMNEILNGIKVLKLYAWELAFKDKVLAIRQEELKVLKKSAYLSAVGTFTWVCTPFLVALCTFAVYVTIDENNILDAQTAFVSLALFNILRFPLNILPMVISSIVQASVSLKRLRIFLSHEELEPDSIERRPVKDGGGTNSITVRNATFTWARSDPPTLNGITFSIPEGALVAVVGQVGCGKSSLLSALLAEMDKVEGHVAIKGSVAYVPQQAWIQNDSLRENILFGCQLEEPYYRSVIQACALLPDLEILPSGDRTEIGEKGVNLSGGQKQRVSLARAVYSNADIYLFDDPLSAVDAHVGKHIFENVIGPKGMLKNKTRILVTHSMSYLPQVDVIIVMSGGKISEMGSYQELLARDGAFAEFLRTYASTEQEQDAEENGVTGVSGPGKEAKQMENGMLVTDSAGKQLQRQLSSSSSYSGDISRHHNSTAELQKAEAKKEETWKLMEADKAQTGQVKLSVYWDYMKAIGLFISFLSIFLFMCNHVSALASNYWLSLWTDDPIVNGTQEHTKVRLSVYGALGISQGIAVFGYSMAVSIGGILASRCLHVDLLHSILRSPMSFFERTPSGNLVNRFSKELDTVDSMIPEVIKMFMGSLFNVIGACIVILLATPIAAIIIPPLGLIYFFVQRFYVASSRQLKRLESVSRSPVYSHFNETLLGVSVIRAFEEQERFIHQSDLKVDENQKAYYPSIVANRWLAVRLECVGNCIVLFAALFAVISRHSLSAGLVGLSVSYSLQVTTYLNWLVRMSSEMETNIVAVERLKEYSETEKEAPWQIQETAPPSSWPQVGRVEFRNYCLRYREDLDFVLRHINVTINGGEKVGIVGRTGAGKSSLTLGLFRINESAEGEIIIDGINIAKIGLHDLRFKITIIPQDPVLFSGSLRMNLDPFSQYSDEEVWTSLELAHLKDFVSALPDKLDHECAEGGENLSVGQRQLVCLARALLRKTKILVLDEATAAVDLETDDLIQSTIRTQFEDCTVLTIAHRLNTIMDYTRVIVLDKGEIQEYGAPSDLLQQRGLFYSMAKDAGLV

In another data set the test system is NCI/ADR. Briefly: Reversal of Pgp-mediated multidrug resistance in human NCI/ADR cells assessed as enhancement of cytotoxicity of vinblastine after 48 hrs by sulforhodamine B assay. It is filed as cell-based. Summed up: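 NCI/ADR cells plated at ~15% confluency and allowed 24 h to attach. […] Survival by SRB binding, each value the mean of three wells, with ethanol solvent controls. Pgp Antagonism Score = % survival without vinblastine / % survival with vinblastine.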

The pIC50 is the IC50 on a negative log10 scale, so that one unit is a factor of ten. Read a low pIC50 as a high IC50. Take `CC(=O)O[C@H]1C(=O)[C@@]2(C)[C@H]([C@H](OC(=O)c3ccccc3)[C@]3(O)C[C@H](OC(=O)[C@H](O)[C@@H](NC(=O)c4ccccc4)c4ccccc4)C(C)=C1C3(C)C)[C@]1(OC(C)=O)CO[C@@H]1C[C@@H]2O` [PACLITAXEL]: the figures for the pIC50 in data set [1] and in data set [3] were 5.57 and 8.55, respectively. The figures for the “Ratio IC50” value in the data set with MCF7 [2] and with MCF7 [4] were 1.1 and 1080, respectively. The result in the data set listed under Bos taurus was inactive.
On the same counts, the results for `CC[C@]1(O)C[C@@H]2CN(CCc3c([nH]c4ccccc34)[C@@](C(=O)OC)(c3cc4c(cc3OC)N(C)[C@H]3[C@@](O)(C(=O)OC)[C@H](OC(C)=O)[C@]5(CC)C=CCN6CC[C@]43[C@@H]65)C2)C1` [VINBLASTINE] are below 3.43, 8.52, 1.1, above 134 and “Active”.
On to `COc1cc(CCc2cn(Cc3ccccc3)c3nc(N)nc(C)c23)cc(OC)c1`, for which the pIC50 was 4.92 in data set [1], 4.60 in the data set on MCF7 [5] and 4.77 in data set [3]. The “Ratio IC50” value in the data set with MCF7 [2] is 0.68; in the data set with MCF7 [4] it was 0.48. In addition, the outcome in data set [6] was Active. Besides, the result in the data set listed under Bos taurus and with NCI/ADR was inactive.
Take `CC[C@]1(O)C[C@H]2CN(CCc3c([nH]c4ccccc34)[C@@](C(=O)OC)(c3cc4c(cc3OC)N(C=O)[C@H]3[C@@](O)(C(=O)OC)[C@H](OC(C)=O)[C@]5(CC)C=CCN6CC[C@]43[C@@H]65)C2)C1` [VINCRISTINE]: the results for the pIC50 in data set [1] and in data set [3] were 4.00 and 8.03, respectively. For the same compound, the figures for the “Ratio IC50” value with MCF7 [2] and in the data set on MCF7 [4] were 15.5 and 167, respectively. Also, the result in the data set listed under Bos taurus was Active.
With `COc1ccc(CCc2cn(Cc3ccccc3)c3nc(N)nc(C)c23)c(OC)c1`, the results for the pIC50 (in data set [1]; in the data set with MCF7 [5]; in data set [3]) were 5.22, 4.77 and 4.92, respectively. Also, the “Ratio IC50” value in the data set with MCF7 [2] worked out at 0.71; with MCF7 [4], 0.35. Besides, in data set [6], the Activity result is listed as “Not Active”. Also, the outcome in the data set listed under Bos taurus was inactive. The outcome with NCI/ADR was Active.
As to `COc1ccccc1CCc1cn(Cc2ccccc2)c2nc(N)nc(C)c12`, the figures for the pIC50 in data set [1] and in data set [3] were 5.57 and 5.59, respectively. Also, the “Ratio IC50” value with MCF7 [2] is given as 1.13; in the data set on MCF7 [4], 1.17. The Activity entry in data set [6] was “Not Active”. For the same compound, the result in the data set with NCI/ADR was Active.
As for `COc1cc(OC)c(OC)cc1CCc1cn(Cc2ccccc2)c2nc(N)nc(C)c12`, the results for the negative logarithm of the IC50 (pIC50) (in data set [1]; with MCF7 [5]; in data set [3]) were 5.00, 4.82 and 4.82, respectively. Also, the entries for the “Ratio IC50” value with MCF7 [2] and in the data set on MCF7 [4] were 1 and 0.66, respectively. Also, in data set [6], the Activity entry was “Not Active”. Besides, the outcome in the data set filed under Bos taurus and with NCI/ADR was inactive.
For `COc1ccc(CCc2cn(Cc3ccccc3)c3nc(N)nc(C)c23)cc1OC`, the negative logarithm of the IC50 (pIC50) in data set [1] was 5.30; in the data set on MCF7 [5], 4.77; in data set [3], 5.15. Also, the figures for the “Ratio IC50” value in the data set with MCF7 [2] and in the data set on MCF7 [4] were 0.41 and 0.29, respectively. For the same compound, the Activity result in data set [6] is given as “Not Active”. The result in the data set listed under Bos taurus and in the data set with NCI/ADR was inactive.
With `COc1cccc(OC)c1CCc1cn(Cc2ccccc2)c2nc(N)nc(C)c12`, the pIC50 in data set [1] was 4.92; with MCF7 [5] it was 4.66; in data set [3], 4.70. Further, the “Ratio IC50” value was 0.91 in the data set with MCF7 [2] and 0.54 in the data set with MCF7 [4]. In data set [6], the Activity entry is “Not Active”. The result in the data set listed under Bos taurus and with NCI/ADR was Active.
As for `Cc1nc(N)nc2c1c(CCc1ccccc1Cl)cn2Cc1ccccc1`, the pIC50 in data set [1] is 4.96; in the data set with MCF7 [5] it was 4.70; in data set [3] it was 4.82. Besides, the “Ratio IC50” value in the data set with MCF7 [2] is 0.75; with MCF7 [4], 0.55. The Activity result in data set [6] is “Not Active”. Besides, the outcome in the data set listed under Bos taurus and in the data set with NCI/ADR was inactive.
On to `COc1cc(CCc2cn(Cc3ccccc3)c3nc(N)nc(C)c23)cc(OC)c1OC`, for which the pIC50 in data set [1] and in data set [3] was 6.60 in each case. Moreover, the “Ratio IC50” value with MCF7 [2] and with MCF7 [4] was 0.83 each time. The Activity entry in data set [6] is “Not Active”. The outcome in the data set filed under Bos taurus was Active. Moreover, the result in the data set with NCI/ADR was inactive.
For the compound `COc1cc(CCc2cn(Cc3ccccc3)c3nc(N)nc(C)c23)c(OC)c(OC)c1`, the pIC50 is 4.48 in data set [1], 4.30 with MCF7 [5] and 4.20 in data set [3]. For the same compound, the “Ratio IC50” value came out at 1.26 with MCF7 [2] and 0.66 in the data set on MCF7 [4]. In addition, the result in data set [6] was Active. In the data set filed under Bos taurus, the result was inactive. Besides, the outcome with NCI/ADR was Active.
As to `COc1ccc(CCc2cn(Cc3ccccc3)c3nc(N)nc(C)c23)c(OC)c1OC`, the negative logarithm of the IC50 (pIC50) in data set [1] is 4.96; in the data set with MCF7 [5] it was 4.74; in data set [3], 4.70. Moreover, the results for the “Ratio IC50” value in the data set on MCF7 [2] and in the data set on MCF7 [4] were 1.11 and 0.61, respectively. The outcome in data set [6] was Active. The outcome in the data set listed under Bos taurus was Active. Also, the result with NCI/ADR was inactive.
